# According to ChEMBL document CHEMBL1122841, “Structure-activity relationships among benextramine-related tetraamine disulfides at peripheral alpha-adrenoreceptors” (J Med Chem, 1985):
# Target: Adrenergic receptor alpha
# Experiment: Inhibitory activity against alpha adrenergic receptor in rat
row,Compound,IC50 [µM]
1,COc1ccccc1CNCCCCCCNCCSSCCNCCCCCCNCc1ccccc1OC [BENEXTRAMINE],4.02

# Species: Rattus norvegicus
# Experiment: Antimuscarinic activity against carbachol induced response in rat jejunum
# Format: functional
# In short: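 Rat jejunum under 1.0 g tension in the same PSS, stabilised with submaximal agonist doses. Cumulative carbachol curves used about 3-fold steps and force-transducer recording. After about 15 min rest, antagonist (10–100 µM) was incubated 30 min and the curve repeated. Dose ratios were taken before and after a 30-min wash; mean ± SEM of 5–6 observations.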
row,Compound,Kb [µM]
1,c1c[nH]c(CNCCCCCCNCCSSCCNCCCCCCNCc2ccc[nH]2)c1,5.25
2,COc1ccccc1CNCCCCCCNCCSSCCNCCCCCCNCc1ccccc1OC [BENEXTRAMINE],2.01

# Target: Adrenergic receptor alpha (Rattus norvegicus) (UniProt P15823+P23944+P43140+P22086+P19328+P22909)
# Experiment: Antagonistic blocking activity at alpha adrenergic receptor by NE induced contractions of the epididymal portion of isolated rat vas deferens at the dose of 20 uM
# Format: functional, tissue-based
# Parameters: scale not given: the % may be the effect or the level left
# In short: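 Epididymal portion of isolated rat vas deferens under 1.0 g tension in PSS (mM: NaCl 118, KCl 4.7, CaCl2 2.52, MgCl2 3.57, KH2PO4 1.54, NaHCO3 12.5, glucose 11.1). Antagonist at 20 µM for 30 min, then 30-min wash. Value is the percent decrease of maximum contraction to 100 µM NE versus control, mean ± SEM; n = 3–7.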
row,Compound,Activity [%]
1,c1ccc(CNCCCCCCNCCSSCCNCCCCCCNCc2ccccn2)nc1,78
2,Brc1cccc(CNCCCCCCNCCSSCCNCCCCCCNCc2cccc(Br)c2)c1,58
3,CS(=O)(=O)c1ccccc1CNCCCCCCNCCSSCCNCCCCCCNCc1ccccc1S(C)(=O)=O,35
4,O=[N+]([O-])c1ccccc1CNCCCCCCNCCSSCCNCCCCCCNCc1ccccc1[N+](=O)[O-],51
5,O=[N+]([O-])c1cccc(CNCCCCCCNCCSSCCNCCCCCCNCc2cccc([N+](=O)[O-])c2)c1,49
6,Clc1ccc(CNCCCCCCNCCSSCCNCCCCCCNCc2ccc(Cl)cc2Cl)c(Cl)c1,54
7,COc1cccc([N+](=O)[O-])c1CNCCCCCCNCCSSCCNCCCCCCNCc1c(OC)cccc1[N+](=O)[O-],42
8,c1c[nH]c(CNCCCCCCNCCSSCCNCCCCCCNCc2ccc[nH]2)c1,100
9,Brc1ccc(CNCCCCCCNCCSSCCNCCCCCCNCc2ccc(Br)cc2)cc1,34
10,c1coc(CNCCCCCCNCCSSCCNCCCCCCNCc2ccco2)c1,100
11,c1csc(CNCCCCCCNCCSSCCNCCCCCCNCc2cccs2)c1,80
12,c1ccc2c(CNCCCCCCNCCSSCCNCCCCCCNCc3cccc4ccccc34)cccc2c1,22
13,COc1ccc(CNCCCCCCNCCSSCCNCCCCCCNCc2ccc(OC)c(OC)c2[N+](=O)[O-])c([N+](=O)[O-])c1OC,27
14,Cn1cccc1CNCCCCCCNCCSSCCNCCCCCCNCc1cccn1C,100
15,Clc1cccc(CNCCCCCCNCCSSCCNCCCCCCNCc2cccc(Cl)c2)c1,46
16,c1ccc2cc(CNCCCCCCNCCSSCCNCCCCCCNCc3ccc4ccccc4c3)ccc2c1,27
17,COc1c(C)cccc1CNCCCCCCNCCSSCCNCCCCCCNCc1cccc(C)c1OC,59
18,c1ccc2ncc(CNCCCCCCNCCSSCCNCCCCCCNCc3cnc4ccccc4c3)cc2c1,36

row,Compound,Activity [%]
1,O=[N+]([O-])c1ccc(CNCCCCCCNCCSSCCNCCCCCCNCc2ccc([N+](=O)[O-])cc2)cc1,41
2,COc1ccccc1CNCCCCCCNCCSSCCNCCCCCCNCc1ccccc1OC [BENEXTRAMINE],100
3,Fc1ccc(CNCCCCCCNCCSSCCNCCCCCCNCc2ccc(F)cc2)cc1,100
4,c1cc(CNCCCCCCNCCSSCCNCCCCCCNCc2ccsc2)cs1,17
5,Clc1cc(Cl)cc(CNCCCCCCNCCSSCCNCCCCCCNCc2cc(Cl)cc(Cl)c2)c1,44
6,Clc1ccc(CNCCCCCCNCCSSCCNCCCCCCNCc2ccc(Cl)cc2)cc1,50
7,O=[N+]([O-])c1cc(O)c(O)cc1CNCCCCCCNCCSSCCNCCCCCCNCc1cc(O)c(O)cc1[N+](=O)[O-],99
8,c1cc(CNCCCCCCNCCSSCCNCCCCCCNCc2ccncc2)ccn1,11
9,Cc1ccc(CNCCCCCCNCCSSCCNCCCCCCNCc2ccc(C)o2)o1,100
10,COc1cc(CNCCCCCCNCCSSCCNCCCCCCNCc2cc(OC)c(OC)cc2[N+](=O)[O-])c([N+](=O)[O-])cc1OC,47
11,c1cncc(CNCCCCCCNCCSSCCNCCCCCCNCc2cccnc2)c1,13
12,c1ccc2c(CNCCCCCCNCCSSCCNCCCCCCNCc3ccnc4ccccc34)ccnc2c1,32
13,Clc1ccc(CNCCCCCCNCCSSCCNCCCCCCNCc2ccc(Cl)c(Cl)c2)cc1Cl,39
14,Fc1ccccc1CNCCCCCCNCCSSCCNCCCCCCNCc1ccccc1F,55
15,Brc1ccccc1CNCCCCCCNCCSSCCNCCCCCCNCc1ccccc1Br,58
16,O=[N+]([O-])c1c(CNCCCCCCNCCSSCCNCCCCCCNCc2ccc(O)c(O)c2[N+](=O)[O-])ccc(O)c1O,17
17,Fc1cccc(CNCCCCCCNCCSSCCNCCCCCCNCc2cccc(F)c2)c1,73
18,CSc1ccccc1CNCCCCCCNCCSSCCNCCCCCCNCc1ccccc1SC,66

# Target: Adrenergic receptor alpha
# Experiment: Inhibitory activity against alpha adrenergic receptor
# Format: protein assay
row,Compound,IC50 [µM]
1,c1c[nH]c(CNCCCCCCNCCSSCCNCCCCCCNCc2ccc[nH]2)c1,0.9
